Here are results for 61 compounds from ChEMBL document CHEMBL1146618, “Discovery of 2-amino-heteroaryl-benzothiazole-6-anilides as potent p56(lck) inhibitors” (Bioorg Med Chem Lett, 2003).

The target in experiment [1] is T1, Tyrosine-protein kinase Lck (Homo sapiens, UniProt P06239). The experiment is described as follows: Inhibition of human p56 Lck tyrosine kinase.
Experiment [2] can be described thus: Inhibition of anti-CD3, anti-CD28 induced PBL T-cell proliferation. The format is functional. The following applies: Homo sapiens.
For experiment [3], the target named is Tyrosine-protein kinase Fyn (Homo sapiens, UniProt P06241). The experiment can be described thus: Inhibition of Fyn protein kinase. In short, it runs like this:
(§1)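 Continuous coupled assay (pyruvate kinase/lactate dehydrogenase with PEP and NADH), run under the same conditions as the GST-Lck assay. Inhibitor was added in DMSO and the reaction started with ATP. Fluorescence was followed and rates were fitted by nonlinear least squares to derive Ki.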

In experiment [4] the target is T1, Tyrosine-protein kinase Lck. The experiment is described as follows: Inhibition of p56 Lck tyrosine kinase.
The target of experiment [5] is Proto-oncogene tyrosine-protein kinase Src (Homo sapiens, UniProt P12931). The experiment can be described thus: Inhibition of Src protein tyrosine kinase. In short, it runs like this: as §1
Chain of Proto-oncogene tyrosine-protein kinase Src (P12931 2-536 limits assumed): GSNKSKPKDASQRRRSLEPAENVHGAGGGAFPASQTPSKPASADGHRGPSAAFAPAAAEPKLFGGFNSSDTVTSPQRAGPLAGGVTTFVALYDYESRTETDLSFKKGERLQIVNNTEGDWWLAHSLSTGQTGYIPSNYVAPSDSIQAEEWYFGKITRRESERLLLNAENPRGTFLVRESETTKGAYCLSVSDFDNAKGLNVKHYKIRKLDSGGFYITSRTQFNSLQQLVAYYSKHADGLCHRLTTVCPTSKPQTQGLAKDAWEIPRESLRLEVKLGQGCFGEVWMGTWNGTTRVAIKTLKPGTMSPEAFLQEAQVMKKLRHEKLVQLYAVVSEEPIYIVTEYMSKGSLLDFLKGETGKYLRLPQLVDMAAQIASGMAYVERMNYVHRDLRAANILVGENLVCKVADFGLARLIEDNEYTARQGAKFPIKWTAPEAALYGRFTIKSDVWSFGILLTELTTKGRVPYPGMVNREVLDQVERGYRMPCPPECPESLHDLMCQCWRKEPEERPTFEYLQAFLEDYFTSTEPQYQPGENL

The structures appear in SMILES notation. pIC50, pKi: −log10 of the molar value.

Chain of Tyrosine-protein kinase Fyn (P06241 whole entry): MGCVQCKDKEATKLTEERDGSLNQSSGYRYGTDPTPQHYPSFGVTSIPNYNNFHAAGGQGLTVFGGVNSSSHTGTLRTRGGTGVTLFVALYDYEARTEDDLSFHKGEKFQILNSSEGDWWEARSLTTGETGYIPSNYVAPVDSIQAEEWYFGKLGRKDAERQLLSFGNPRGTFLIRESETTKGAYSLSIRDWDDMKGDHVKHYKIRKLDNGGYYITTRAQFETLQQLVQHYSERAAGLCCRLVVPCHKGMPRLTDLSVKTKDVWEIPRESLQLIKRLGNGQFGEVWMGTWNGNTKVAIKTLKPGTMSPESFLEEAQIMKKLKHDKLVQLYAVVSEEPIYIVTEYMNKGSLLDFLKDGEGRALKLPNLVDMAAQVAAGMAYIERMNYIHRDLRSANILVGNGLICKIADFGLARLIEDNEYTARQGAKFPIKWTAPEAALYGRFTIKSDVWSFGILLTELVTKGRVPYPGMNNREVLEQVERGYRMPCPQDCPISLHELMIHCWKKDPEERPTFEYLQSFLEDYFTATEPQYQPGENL
T1 sequence (P06239 whole entry): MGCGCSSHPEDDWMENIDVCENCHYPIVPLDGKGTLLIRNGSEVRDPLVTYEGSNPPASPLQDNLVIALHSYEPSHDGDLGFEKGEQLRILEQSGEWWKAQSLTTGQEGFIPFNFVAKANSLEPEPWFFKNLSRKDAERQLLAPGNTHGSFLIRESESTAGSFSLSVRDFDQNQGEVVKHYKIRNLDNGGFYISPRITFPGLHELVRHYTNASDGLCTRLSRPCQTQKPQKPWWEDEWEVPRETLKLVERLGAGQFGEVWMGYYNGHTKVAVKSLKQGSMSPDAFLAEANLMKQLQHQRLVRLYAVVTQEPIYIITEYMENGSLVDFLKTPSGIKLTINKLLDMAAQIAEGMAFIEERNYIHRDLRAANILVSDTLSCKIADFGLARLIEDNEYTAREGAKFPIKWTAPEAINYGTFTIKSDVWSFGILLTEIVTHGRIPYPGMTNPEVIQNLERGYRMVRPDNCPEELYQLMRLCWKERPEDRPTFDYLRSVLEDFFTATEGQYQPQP

In general, pIC50 refers to the IC50 on a negative log10 scale, so that one unit is a factor of ten. Low values mean a high IC50, high ones a low IC50. As to `Cc1cc(C)c(NC(=O)c2ccc3nc(Nc4ncc[nH]4)sc3c2)c(C)c1`, the negative logarithm of the IC50 (pIC50) in experiment [1] was less than 5.51. By pKi is commonly meant the Ki on a negative log10 scale, so that one unit is a factor of ten. Read a high pKi as a small Ki. With `Cc1cccc(Cl)c1NC(=O)c1ccc2nc(Nc3cccc(NCCO)n3)sc2c1`, the pIC50 in experiment [1] was 9.30; in experiment [2] it was 6.32. Also, the pKi in experiment [3] is 8.62; in experiment [4] it was 9.05; in experiment [5], 7.89. `CCc1cc(Nc2nc3ccc(C(=O)Nc4c(C)cccc4Cl)cc3s2)ncn1`: the negative-log IC50 (pIC50) in experiment [1] was 8.30.

Take `Cc1cccc(Cl)c1NC(=O)c1ccc2nc(Nc3cccc(N)n3)sc2c1`: the pIC50 in experiment [1] was 8.70. In experiment [1], `Cc1cccc(Nc2nc3ccc(C(=O)Nc4c(C)cccc4Cl)cc3s2)n1` had a pIC50 of 8.05. In experiment [1], `Cc1cccc(Cl)c1NC(=O)c1ccc2nc(Nc3ccn[nH]3)sc2c1` showed a pIC50 of 5.80. In experiment [1], `Cc1cccc(Cl)c1NC(=O)c1ccc2nc(Nc3cnccn3)sc2c1` showed a pIC50 of 7.82. In experiment [1], `Cc1cc(C)c(NC(=O)c2ccc3nc(Nc4ccncn4)sc3c2)c(C)c1` had a pIC50 of 6.39.

For the compound `Cc1cc(C)c(NC(=O)c2ccc3nc(Nc4ccccn4)sc3c2)c(C)c1`, the pIC50 in experiment [1] was 6.86. Take `Cc1cc(C)c(NC(=O)c2ccc3nc(Nc4cccc(C)n4)sc3c2)c(C)c1`: in experiment [1], the pIC50 is 6.74.

`Cc1cccc(Cl)c1NC(=O)c1ccc2nc(NN3C=CC=CN3)sc2c1` had a pIC50 in experiment [1] of 7.39. `Cc1cccc(Cl)c1NC(=O)c1ccc2nc(Nc3cc(CN4CCOCC4)ccn3)sc2c1`: the pIC50 in experiment [1] was 9.00. Still for that read-out and setting: with `CNCc1cc(Nc2nc3ccc(C(=O)Nc4c(C)cccc4Cl)cc3s2)nc(C)n1` the figure was 8.15; with `Cc1cc(C)c(NC(=O)c2ccc3nc(NCC4CC4)sc3c2)c(C)c1`, less than 5.51; with `Cc1cc(C)c(NC(=O)c2ccc3nc(Nc4ccccc4)sc3c2)c(C)c1`, 5.76.

As for `Cc1cccc(Cl)c1NC(=O)c1ccc2nc(Nc3cc(Cl)ncn3)sc2c1`, the pIC50 in experiment [1] is 7.70. `Cc1cccc(Cl)c1NC(=O)c1ccc2nc(Nc3ccncn3)sc2c1`: in experiment [1], the pIC50 was 7.57. In the case of `Cc1cc(C)c(NC(=O)c2ccc3nc(Nc4cc(C)nc(C)n4)sc3c2)c(C)c1`, in experiment [1], the pIC50 is 7.28.

Consider `Cc1cc(C)c(NC(=O)c2ccc3nc(Nc4cnc[nH]4)sc3c2)c(C)c1`, for which the negative-log IC50 (pIC50) in experiment [1] was less than 5.51. The same measure, in the same setting: with `Cc1cc(Nc2nc3ccc(C(=O)Nc4c(C)cccc4Cl)cc3s2)nc(CN2CCOCC2)n1` the figure was 8.00; with `Cc1cccc(Cl)c1NC(=O)c1ccc2nc(Nc3ccnc(NCCO)n3)sc2c1`, 8.52. Consider `Cc1cc(Nc2nc3ccc(C(=O)Nc4c(C)cccc4Cl)cc3s2)nc(NCC2CCCO2)n1` (stereo not given), for which the pIC50 in experiment [1] is 9.00; in experiment [2] it was 6.58. Further, the values for the pKi in experiment [3], in experiment [4] and in experiment [5] were 8.96, 9.27 and 8.49, respectively. Regarding `Cc1cccc(Cl)c1NC(=O)c1ccc2nc(Nc3ncc[nH]3)sc2c1`, the pIC50 in experiment [1] was less than 5.51.

Turning to `Cc1cccc(Cl)c1NC(=O)c1ccc2nc(NC(=O)NC(C)(C)C)sc2c1`, the pIC50 in experiment [2] was 5.96. Further, the pKi was 7.00 in experiment [3], 8.26 in experiment [4] and 6.48 in experiment [5]. In experiment [1], `Cc1cc(Nc2nc3ccc(C(=O)Nc4c(C)cccc4Cl)cc3s2)nc(C)n1` had a pIC50 of 7.70. As for `Cc1nc(CN2CCOCC2)cc(Nc2nc3ccc(C(=O)Nc4c(C)cccc4Cl)cc3s2)n1`, in experiment [1], the pIC50 was 8.22. The same measure, in the same setting: with `Cc1cnc(Nc2nc3ccc(C(=O)Nc4c(C)cc(C)cc4C)cc3s2)c(C)c1` the figure was 7.77; with `Cc1cccc(Cl)c1NC(=O)c1ccc2nc(Nc3ccccn3)sc2c1`, 7.08. On to `CCc1ccnc(Nc2nc3ccc(C(=O)Nc4c(C)cccc4Cl)cc3s2)c1`, for which, in experiment [1], the pIC50 is 8.30. Same read-out and setting: with `CNc1nccc(Nc2nc3ccc(C(=O)Nc4c(C)cccc4Cl)cc3s2)n1` the figure was 7.70.

In experiment [1], `Cc1cc(C)nc(Nc2nc3ccc(C(=O)Nc4c(C)cccc4Cl)cc3s2)c1` gave a pIC50 of 8.10. On to `Cc1ccnc(Nc2nc3ccc(C(=O)Nc4c(C)cc(C)cc4C)cc3s2)c1`, for which the pIC50 in experiment [1] is 7.49.

Regarding `Cc1ccc(Nc2nc3ccc(C(=O)Nc4c(C)cccc4Cl)cc3s2)nc1`, in experiment [1], the pIC50 was 7.46. On the same count and under the same terms, with `CC(=O)NCCNc1cccc(Nc2nc3ccc(C(=O)Nc4c(C)cccc4Cl)cc3s2)n1` the figure was 8.70; with `Cc1cc(C)c(NC(=O)c2ccc3nc(Nc4nccnn4)sc3c2)c(C)c1`, 5.72; with `COc1cc(Nc2nc3ccc(C(=O)Nc4c(C)cccc4Cl)cc3s2)ncn1`, 7.89. In turn, `Cc1cccc(Cl)c1NC(=O)c1ccc2nc(Nc3cccc(CN4CCOCC4)n3)sc2c1` had a pIC50 in experiment [1] of 7.89. Consider `Cc1cccc(Cl)c1NC(=O)c1ccc2nc(Nc3ccnc(Cl)n3)sc2c1`, for which the pIC50 in experiment [1] was 7.51.

In experiment [1], `CCc1cc(Nc2nc3ccc(C(=O)Nc4c(C)cc(C)cc4C)cc3s2)ncn1` gave a pIC50 of 7.11. `CNN1CCN(Cc2ccnc(Nc3nc4ccc(C(=O)Nc5c(C)cccc5Cl)cc4s3)c2)CC1` had a pIC50 in experiment [1] of 9.00. For the compound `Cc1ccnc(Nc2nc3ccc(C(=O)Nc4c(C)cccc4Cl)cc3s2)c1`, in experiment [1], the pIC50 is 7.70. `Cc1cc(Nc2nc3ccc(C(=O)Nc4c(C)cccc4Cl)cc3s2)nc(NCC(C)(C)O)n1` gave a pIC50 in experiment [1] of 8.22. Still for that read-out and setting: with `Cc1ccc(Nc2nc3ccc(C(=O)Nc4c(C)cc(C)cc4C)cc3s2)nc1` the figure was 7.14; with `Cc1cc(C)c(NC(=O)c2ccc3nc(Nc4ncccc4C)sc3c2)c(C)c1`, less than 5.51; with `Cc1cc(C)c(NC(=O)c2ccc3nc(Nc4nc[nH]n4)sc3c2)c(C)c1`, less than 5.51. The compound `Cc1cccc(Cl)c1NC(=O)c1ccc2nc(Nc3cccc(CN(C)C)n3)sc2c1` gave a pIC50 in experiment [1] of 8.00. `Cc1cccc(Cl)c1NC(=O)c1ccc2nc(Nc3cccc(NCC(C)(C)N)n3)sc2c1` had a pIC50 in experiment [1] of 8.22.

For the compound `Cc1cc(C)c(NC(=O)c2ccc3nc(Nc4ccncc4)sc3c2)c(C)c1`, the pIC50 in experiment [1] was less than 5.51. On the same count and under the same terms, with `Cc1cc(C)c(NC(=O)c2ccc3nc(Nc4ncccn4)sc3c2)c(C)c1` the figure was less than 5.51; with `Cc1cccc(Cl)c1NC(=O)c1ccc2nc(Nc3ccccc3)sc2c1`, 6.49. The compound `Cc1cc(C)c(NC(=O)c2ccc3nc(Nc4cccnc4)sc3c2)c(C)c1` gave a pIC50 in experiment [1] of less than 5.51. The compound `Cc1cccc(Cl)c1NC(=O)c1ccc2nc(Nc3cc(CN(C)C)ccn3)sc2c1` had a pIC50 in experiment [1] of 8.05. For `Cc1cccc(Cl)c1NC(=O)c1ccc2nc(Nc3cc(N)ccn3)sc2c1`, the pIC50 in experiment [1] is 6.39. On to `Cc1cc(C)c(NC(=O)c2ccc3nc(Nc4nccs4)sc3c2)c(C)c1`, for which the negative logarithm of the IC50 (pIC50) in experiment [1] is less than 5.51.

On to `Cc1cc(Nc2nc3ccc(C(=O)Nc4c(C)cccc4Cl)cc3s2)nc(NCCO)n1`, for which the pIC50 was 8.70 in experiment [1], 6.48 in experiment [2] and 8.96 in experiment [4]. Moreover, the pKi in experiment [3] was 8.40; in experiment [5], 8.00. In experiment [1], `Cc1cc(Nc2nc3ccc(C(=O)Nc4c(C)cccc4Cl)cc3s2)ncn1` gave a pIC50 of 7.68. For the compound `CC(=O)NCCNc1cc(Nc2nc3ccc(C(=O)Nc4c(C)cccc4Cl)cc3s2)ncn1`, in experiment [1], the pIC50 was 8.22. `Cc1cccc(Cl)c1NC(=O)c1ccc2nc(Nc3cc(NCCO)ncn3)sc2c1` had a pIC50 in experiment [1] of 8.10.

The compound `Cc1cccc(Cl)c1NC(=O)c1ccc2nc(Nc3cc(N)ncn3)sc2c1` showed a pIC50 in experiment [1] of 8.10. For `Cc1cc(C)c(NC(=O)c2ccc3nc(Nc4cnccn4)sc3c2)c(C)c1`, in experiment [1], the pIC50 was 6.63. Take `CNc1cc(Nc2nc3ccc(C(=O)Nc4c(C)cccc4Cl)cc3s2)ncn1`: the pIC50 in experiment [1] is 8.70; in experiment [2] it was 6.16. In addition, the pKi in experiment [3] is 8.06; in experiment [4] it was 8.18; in experiment [5], 7.77.
